Experimental data: ChEMBL document CHEMBL1764988, “Synthesis of 2-(substituted phenyl)-3,5,5-trimethylmorpholine analogues and their effects on monoamine uptake, nicotinic acetylcholine receptor function, and behavioral effects of nicotine” (J Med Chem, 2011)
pIC50: −log10 of the molar value.

Tests used:
[1] = species on record: Mus musculus; assay: Antinociceptive activity in ICR mouse assessed as inhibition of nicotine-induced response by hotplate test; type: functional
Method in brief: (§1)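 Male ICR mice (20–25 g) were used to test blockade of acute nicotine effects (tail-flick, hot-plate, locomotor activity, body temperature). At least four doses of test compound were given, with at least eight mice per dose group. Results were expressed as AD50 (mg/kg) with confidence limits, or as % effect at the highest dose tested.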

[2] = biological target: Nicotinic acetylcholine receptor alpha-1/beta-1 (Homo sapiens, UniProt P02708+P11230); assay: Antagonist activity at human alpha1beta1 nAChR in HEK293 cells assessed as inhibition of carbamylcholine-induced radiolabeled Rb ion efflux; type: functional, cell-based
Chain of Nicotinic acetylcholine receptor alpha-1/beta-1 (P02708 whole entry): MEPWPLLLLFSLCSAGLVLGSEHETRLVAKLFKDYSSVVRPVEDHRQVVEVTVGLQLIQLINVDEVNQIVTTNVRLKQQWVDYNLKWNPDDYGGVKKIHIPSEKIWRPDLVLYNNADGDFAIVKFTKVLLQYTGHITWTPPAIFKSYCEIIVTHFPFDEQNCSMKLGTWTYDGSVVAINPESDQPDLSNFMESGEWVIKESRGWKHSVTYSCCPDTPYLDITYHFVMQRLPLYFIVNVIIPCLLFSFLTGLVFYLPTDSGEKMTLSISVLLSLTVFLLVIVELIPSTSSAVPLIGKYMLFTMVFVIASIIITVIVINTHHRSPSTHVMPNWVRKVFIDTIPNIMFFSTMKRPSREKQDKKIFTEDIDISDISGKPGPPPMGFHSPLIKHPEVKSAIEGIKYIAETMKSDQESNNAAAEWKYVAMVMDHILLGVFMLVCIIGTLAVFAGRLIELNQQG
Chain of Nicotinic acetylcholine receptor alpha-1/beta-1 (P11230 whole entry): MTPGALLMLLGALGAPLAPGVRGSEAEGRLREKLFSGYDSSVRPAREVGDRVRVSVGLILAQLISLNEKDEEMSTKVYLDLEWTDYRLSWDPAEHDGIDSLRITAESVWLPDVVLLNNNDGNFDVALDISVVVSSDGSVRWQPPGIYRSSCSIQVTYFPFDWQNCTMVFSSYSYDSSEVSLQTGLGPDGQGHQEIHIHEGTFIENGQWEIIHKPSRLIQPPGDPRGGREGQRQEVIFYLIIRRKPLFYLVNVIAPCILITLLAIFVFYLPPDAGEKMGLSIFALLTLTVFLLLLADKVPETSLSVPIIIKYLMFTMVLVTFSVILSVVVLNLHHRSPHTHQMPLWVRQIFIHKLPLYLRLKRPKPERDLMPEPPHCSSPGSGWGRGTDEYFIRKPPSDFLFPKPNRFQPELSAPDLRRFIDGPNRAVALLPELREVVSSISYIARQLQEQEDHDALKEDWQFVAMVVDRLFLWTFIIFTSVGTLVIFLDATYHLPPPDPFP
Method in brief: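 86Rb+ efflux from human nAChR subtypes naturally or heterologously expressed in human cell lines. Cells were stimulated with a subtype-specific EC80–EC90 concentration of the full agonist carbamylcholine, alone or with test ligand (log molar series). Specific efflux was expressed as percent of control. IC50 values are means from three independent experiments; SEM is given as a multiplication/division factor.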

[3] = biological target: Sodium-dependent dopamine transporter (Homo sapiens, UniProt Q01959); assay: Inhibition of human DAT in HEK293 cells assessed as inhibition of [3H]dopamine uptake; type: cell-based
Chain of Sodium-dependent dopamine transporter (Q01959 whole entry): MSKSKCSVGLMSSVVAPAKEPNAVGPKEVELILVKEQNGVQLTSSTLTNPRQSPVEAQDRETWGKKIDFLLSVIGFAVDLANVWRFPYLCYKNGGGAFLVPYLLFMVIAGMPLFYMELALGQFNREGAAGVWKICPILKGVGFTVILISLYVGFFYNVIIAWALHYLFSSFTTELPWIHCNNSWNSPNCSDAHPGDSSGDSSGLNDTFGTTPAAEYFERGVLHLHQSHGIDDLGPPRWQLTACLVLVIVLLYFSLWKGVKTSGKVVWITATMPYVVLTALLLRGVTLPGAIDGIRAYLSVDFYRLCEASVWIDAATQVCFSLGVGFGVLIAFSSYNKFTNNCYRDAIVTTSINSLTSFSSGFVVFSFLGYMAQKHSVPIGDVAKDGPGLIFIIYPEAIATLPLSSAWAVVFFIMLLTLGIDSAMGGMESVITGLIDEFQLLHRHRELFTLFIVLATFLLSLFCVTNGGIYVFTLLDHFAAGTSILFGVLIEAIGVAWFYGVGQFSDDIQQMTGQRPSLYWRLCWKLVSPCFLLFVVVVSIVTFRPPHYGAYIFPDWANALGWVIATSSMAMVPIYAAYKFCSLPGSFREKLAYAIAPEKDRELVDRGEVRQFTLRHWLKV
Method in brief: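 [3H]DA, [3H]NE or [3H]5HT uptake was measured by the corresponding human transporter stably expressed in HEK-293 cells. Values are mean ± standard error of three independent experiments, each run in triplicate.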

[4] = species on record: Mus musculus; assay: Antinociceptive activity in ICR mouse assessed as inhibition of nicotine-induced response by tail flick test; type: functional; method in brief: as §1
[5] = species on record: Mus musculus; assay: Effect on body temperature in ICR mouse assessed as inhibition of nicotine-induced hypothermic response; type: functional; method in brief: as §1
[6] = species on record: Mus musculus; assay: Effect on behavioral activity in ICR mouse assessed as inhibition of nicotine-induced locomotory response; type: functional; method in brief: as §1

Question: Which results are given for C[C@@H]1NC(C)(C)CO[C@@]1(O)c1cccc(Br)c1?
Answer: AD50 [1]: >20 mg/kg; pIC50 [2]: 5.14; pIC50 [3]: 7.36; AD50 [4]: 0.006 mg/kg; AD50 [5]: >20 mg/kg; AD50 [6]: 2.1 mg/kg

Question: Which results are given for CCC[C@@H]1NC(C)(C)CO[C@@]1(O)c1cccc(Cl)c1?
Answer: AD50 [1]: >20 mg/kg; AD50 [4]: 0.017 mg/kg; AD50 [5]: >20 mg/kg; AD50 [6]: 0.49 mg/kg

Question: For C[C@@H]1N(C)C(C)(C)CO[C@@]1(O)c1cccc(Cl)c1, which AD50 [1] is on record?
Answer: >20 mg/kg

Question: What about the pIC50 [2] of the same compound?
Answer: 4.68

Question: And the pIC50 [3]?
Answer: 6.64

Question: And the AD50 [4]?
Answer: 0.13 mg/kg

Question: What about the AD50 [5] of the same compound?
Answer: >20 mg/kg

Question: And the AD50 [6]?
Answer: 3.8 mg/kg

Question: For C[C@H]1NC(C)(C)CO[C@]1(O)c1cccc(Cl)c1, which AD50 [1] is on record?
Answer: 3.9 mg/kg

Question: And the AD50 [4]?
Answer: 1.26 mg/kg

Question: What about the AD50 [5] of the same compound?
Answer: >20 mg/kg

Question: And the AD50 [6]?
Answer: >20 mg/kg
